Most compounds without a hit are left out; they make up all but 3.7% or so of the library.
m-calpain inh – inhibitors of pig calpain II, primary screen, biochemical, fluorogenic peptide substrate, 1536-well. purified calpain II, 30 min. inhibition, % at 16 µM. actives 0.37% (n = 220,000);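 active means inhibition above about 50%, limit read from the data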
Arbovirus inh – antivirals against arbovirus infection, primary screen, cell-based, full library, 10K replicate subset; arbovirus infection cell-based antiviral screen; AID 1251, 2008; actives 0.37% (n = 200,000); inhibition, % at 10 µM; in the data active means inhibition above about 30%
Mdm2 ligase inh – MDM2-luciferase reporter signal enhancers, primary screen, MDM2 E3 ligase inhibitor project, cell-based, luminescence, 1536-well. signal enhancement, % at 5 µM. E3 ubiquitin-protein ligase Mdm2 (Homo sapiens), Q00987. cell-based MDM2 ubiquitination luciferase reporter, 2 h; 0 = plate control, 100 = twice control, blank-subtracted. actives 0.11% (n = 210,000);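 active means signal enhancement of 30% or more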;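 further: luminescence tracks abundance of the self-degrading MDM2-luciferase fusion protein; higher signal means inhibition of MDM2 E3 ligase activity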
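System: stable MDM2–luciferase fusion reporter cells / Input: 2000 cells seeded into each well / Schedule: 4 h settle plus 2 h compound, 37 °C / Compound: single-point 5 µM / Buffer or medium: cells held in DMEM / Benchmarks: control and blank well means / Evaluation: percent signal gain over controls, blank-subtracted / Measured by: luciferase luminescence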
KCC2 mod – KCC2 cotransporter modulators, thallium flux, primary screen, cell-based, HEK293 KCC2, FluoZin-2 fluorescence, MLSMR | actives 2.2% (n = 190,000) | Solute carrier family 12 member 5 (Homo sapiens), Q9H2X9 | B-score of Tl+ flux slope (higher = more flux/activation; lower = inhibition) at 10 µM | KCC2 cells, thallium flux FluoZin-2 fluorescence;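 active means thallium flux slope and its plate-corrected score both differing from the plate sample mean at a set confidence after two filtering rounds, in either direction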;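 further: slope of fluorescence scaled to starting intensity during 10 to 20 s after thallium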
ROMK primary – ROMK potassium channel modulators, primary screen, cell-based, thallium flux, MLSMR library | ATP-sensitive inward rectifier potassium channel 1 (Homo sapiens), P48048 | Tet-inducible ROMK, thallium flux fluorescence; actives lie on both sides | B-score at 10 µM | actives 2% (n = 130,000) | AID 1918, 2009;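 active means signal ratio slope over the read window, or its plate-corrected B-score, at least 3 SD from the plate mean, either direction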;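 further: B-score of the F/F0 ratio slope over 7 to 12 s after thallium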
Target sequence (P48048 whole entry, looked up): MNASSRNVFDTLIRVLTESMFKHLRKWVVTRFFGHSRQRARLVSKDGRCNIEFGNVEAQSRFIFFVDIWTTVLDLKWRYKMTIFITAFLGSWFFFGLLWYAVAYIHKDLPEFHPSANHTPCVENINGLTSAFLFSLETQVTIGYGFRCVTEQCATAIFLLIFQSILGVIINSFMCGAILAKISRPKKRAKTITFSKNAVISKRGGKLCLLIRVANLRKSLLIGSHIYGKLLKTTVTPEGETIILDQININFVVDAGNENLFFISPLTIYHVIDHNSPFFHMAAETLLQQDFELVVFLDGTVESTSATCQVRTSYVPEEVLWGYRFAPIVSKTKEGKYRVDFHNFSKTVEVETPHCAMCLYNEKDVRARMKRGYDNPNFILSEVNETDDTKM
PKD1 inh – inhibitors of human PKD1 kinase, biochemical, fluorescence polarization. Serine/threonine-protein kinase D1 (Homo sapiens), Q15139. PKD1 kinase fluorescence polarization assay. inhibition, % (no concentration beside the values). actives 0.056% (n = 200,000). AID 797, 2007; in the data active means inhibition above about 50%
KCC2 secondary – KCC2 modulators in sodium-free buffer, confirmation, cell-based, HEK293 KCC2, thallium flux, secondary assay. normalised thallium flux (F/F0 slope) at 10 µM. shares compounds with KCC2 mod. FluoZin2 fluorescence; stronger effect = higher value. actives 15% (n = 3,700). AID 1713, 2009;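 active means thallium flux slope above the same plate's solvent-only control mean plus 3 SD; inconclusive means the two replicate wells disagree; inactive means no significant difference from solvent-only control wells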
KCC2 bumet counter – thallium flux persisting under bumetanide in KCC2 cells, confirmation, counter-screen for KCC2 modulator project, cell-based, HEK293 KCC2, FluoZin2, secondary assay 3. AID 1714, 2009. actives 49% (n = 3,700). normalized thallium flux at 10 µM. shares compounds with KCC2 mod. HEK293-KCC2 + bumetanide/ouabain; stronger effect = higher value;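 active means thallium entry rate above the same plate's blocked-transporter control wells by more than 3 SD; inconclusive means the two repeat wells disagree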;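 further: raw slope of fluorescence over initial fluorescence between 10 and 20 s after thallium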
KCC2 sec2 – KCC2 modulators without ouabain present, confirmation, cell-based, HEK293 KCC2, thallium flux, FluoZin2, secondary assay 2; AID 1715, 2009; thallium flux FluoZin2 fluorescence; actives lie on both sides; F/F0 rise rate, 10–20 s post-thallium; actives 23% (n = 3,700); shares compounds with KCC2 mod; normalized thallium flux at 10 µM;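 active means thallium flux slope more than 3 SD above or below the plate's solvent-only control mean, mostly below; inconclusive means the two repeat wells disagreed; inactive means no significant shift from solvent-only controls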;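 further: raw slope with 0.1% DMSO as baseline and bumetanide as block control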
HEK293 Tl flux – thallium flux modulation in parental HEK cells, confirmation, counter-screen for KCC2 modulator project, cell-based, counterscreen 1; shares compounds with KCC2 mod; HEK293 parental cells, thallium flux FluoZin2, ouabain; baseline-ratio fluorescence slope, 10–20 s after thallium; thallium flux rate (normalised fluorescence) at 10 µM; actives 46% (n = 3,700);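 active means thallium flux rate significantly above the same plate's solvent-only control wells, beyond their mean plus 3 SD; inconclusive means the two replicate wells gave conflicting results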
KCC2 ouabain – KCC2 inhibitors and activators, ouabain retest, confirmation, HEK-KCC2 cells; shares compounds with KCC2 mod; HEK293-KCC2, thallium flux FluoZin2 fluorescence; bidirectional: low = inhibitor, high = activator; raw Tl+ flux slope (below DMSO = inhibition, above = activation) at 10 µM; actives 48% (n = 3,700); AID 1717, 2009;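 active means thallium flux slope beyond 3 SD from same-plate DMSO control mean in most replicates, usually higher, sometimes lower; inconclusive means repeat tests gave conflicting results; inactive means no significant difference from controls in most replicates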;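 further: slope of initial-normalized fluorescence between seconds 10 and 20 after thallium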
HEK counter2 – native HEK Tl+ uptake effects, second counter-screen – HEK cells, counterscreen 2, counter-screen for KCC2 modulator project, confirmation. shares compounds with KCC2 mod. HEK293 parental, thallium flux FluoZin-2 fluorescence slope. thallium flux slope at 10 µM. actives 33% (n = 3,700). AID 1718, 2009;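 active means thallium flux slope above the same plate's solvent-control mean plus 3 SD in both duplicate wells; inconclusive means duplicate wells that disagreed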;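 further: run without ouabain in cells lacking the KCC2 cotransporter; slope of fluorescence scaled to its starting value between 10 and 20 s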
* marks the source's active call; other numbers are inactive results; i = inactive; u = inconclusive; x = not tested or not shown.

SMILES	m-calpain inh	Arbovirus inh	Mdm2 ligase inh	KCC2 mod	ROMK primary	PKD1 inh	KCC2 secondary	KCC2 bumet counter	KCC2 sec2	HEK293 Tl flux	KCC2 ouabain	HEK counter2
Cc1ccc(-c2ccc(/C=N/NC(N)=S)o2)cc1	-18	x	-71	5*	x	x	0.0062	0.012*	0.033	0.01*	u	u
Cc1ccc(C(=O)NCC#N)cc1	-11	15	-12	0.12	0.025	4	x	x	x	x	x	x
CCOc1ccc(-c2nn(-c3ccccc3)cc2/C=C2\SC(=S)N(Cc3ccco3)C2=O)cc1	-50	-3	-9	1.8	x	1	x	x	x	x	x	x
N#Cc1cccc(NC(=O)COC(=O)CCc2nc3ccccc3c(=O)[nH]2)c1	-19	1	-7	-0.2	0.59	-2	x	x	x	x	x	x
CCOC(=O)c1ccc(NC(=O)CC2C(=O)N(c3ccc(F)cc3)C(=O)N2CCC(C)C)cc1 (stereo unspecified)	36	-15	-21	-3.5*	-0.8	3	0.01	0.006	0.033	0.0073	0.021	0.011
CCC(=O)NC(=S)Nc1cccc(NC(=O)c2ccc(Cl)cc2Cl)c1	-31	-3	-4	x	x	5	x	x	x	x	x	x
CCOC(=O)/C(C)=N/NC(=O)c1ccc([N+](=O)[O-])cc1	9	0	-11	23*	-0.5	-6	0.0094*	0.032*	0.038*	0.034*	0.039*	0.025*
CCCCNC(=S)N/N=C/c1sccc1C	22	-1	-22	10*	x	-2	0.01	0.017*	0.034	0.019*	u	u
Fc1ccc(N2CCN(C(=S)NCC3CCCO3)CC2)cc1 (stereo unspecified)	-15	3	-14	-2.6*	-0.8	2	0.0067	0.0059	0.028	0.0063	u	0.0094
CC1(C)CC(=O)C(C2C3=C(CC(C)(C)CC3=O)Oc3ccccc32)C(=O)C1 (stereo unspecified)	-19	x	-4	0.23	0.0029	x	x	x	x	x	x	x
CCOC(=O)/C(C#N)=C/c1cc2ccccc2nc1Cl	-4	-3	-9	-0.95	x	-3	x	x	x	x	x	x
Cc1nc(C)c(N)c(=O)[nH]1	-4	-1	3	1.3	-1.9	-2	x	x	x	x	x	x
Cc1ccc(CN(c2ccc(C(=O)Nc3ccc4c(c3)OCO4)cc2)S(C)(=O)=O)cc1	-43	-9	-19	4.7*	-0.31	7	0.0076	u	0.028	0.008	0.019	0.012

Assay outcomes from PubChem BioAssay.
